ChEMBL document CHEMBL3632581, “Dimers of Melampomagnolide B Exhibit Potent Anticancer Activity against Hematological and Solid Tumor Cells” (J Med Chem, 2015)

What was measured:
CCRF-CEM = experiment: Cytotoxicity against human CCRF-CEM cells after 48 hrs by SRB assay; format: functional; settings: for CC50: read-out: LC50 (the source's name)
Outline: (§1)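 NCI-60 five-dose screen at 10−8 to 10−4 M. Cells were plated at 5,000–40,000/well in RPMI 1640 with 5% FBS and 2 mM L-glutamine, then preincubated 24 h, and time-zero plates were TCA-fixed. Compound was added from DMSO stocks and exposed 48 h at 37 °C. Cells were TCA-fixed, SRB-stained, and read at 515 nm. LC50 is the concentration halving the cell population through cell death.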

HL-60(TB) = experiment: Cytotoxicity against human HL-60(TB) cells after 48 hrs by SRB assay; format: functional; settings: HL-60, 48 h; for CC50: read-out: LC50 (the source's name); outline: as §1
MOLT-4 = experiment: Cytotoxicity against human MOLT4 cells after 48 hrs by SRB assay; format: functional; settings: MOLT-4, 48 h; for CC50: read-out: LC50 (the source's name); outline: as §1
SR = experiment: Cytotoxicity against human SR cells after 48 hrs by SRB assay; format: functional; settings: for CC50: read-out: LC50 (the source's name)
Outline: (§2)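 NCI-60 screen: cells grown in RPMI 1640 with 5% FBS and 2 mM L-glutamine, plated at 5,000–40,000 cells/well by doubling time, and preincubated 24 h at 37 °C before drug. Drug was diluted from DMSO stock and given at five concentrations, 10−4 to 10−8 M, for 48 h. Cells fixed with cold TCA, SRB stained, OD read at 515 nm against time-zero and vehicle plates. LC50 taken as the concentration that halves cell population through cell death.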

HOP-92 = experiment: Cytotoxicity against human HOP92 cells after 48 hrs by SRB assay; format: functional; settings: HOP-92, 48 h; for CC50: read-out: LC50 (the source's name); outline: as §1
NCI-H226 = experiment: Cytotoxicity against human NCI-H226 cells after 48 hrs by SRB assay; format: functional; settings: NCI-H226, 48 h; for CC50: read-out: LC50 (the source's name); outline: as §1
NCI-H522 = experiment: Cytotoxicity against human NCI-H522 cells after 48 hrs by SRB assay; format: functional; settings: NCI-H522, 48 h; for CC50: read-out: LC50 (the source's name); outline: as §1
COLO 205 = experiment: Cytotoxicity against human COLO205 cells after 48 hrs by SRB assay; format: functional; settings: COLO 205, 48 h; for CC50: read-out: LC50 (the source's name); outline: as §1
HCC 2998 = experiment: Cytotoxicity against human HCC2998 cells after 48 hrs by SRB assay; format: functional; settings: HCC 2998, 48 h; for CC50: read-out: LC50 (the source's name); outline: as §1
HCT-15 = experiment: Cytotoxicity against human HCT15 cells after 48 hrs by SRB assay; format: functional; settings: HCT-15, 48 h; for CC50: read-out: LC50 (the source's name); outline: as §1
HT-29 = experiment: Cytotoxicity against human HT-29 cells after 48 hrs by SRB assay; format: functional; settings: HT-29, 48 h; for CC50: read-out: LC50 (the source's name); outline: as §1
KM12 = experiment: Cytotoxicity against human KM12 cells after 48 hrs by SRB assay; format: functional; settings: KM12, 48 h; for CC50: read-out: LC50 (the source's name); outline: as §1
SW-620 = experiment: Cytotoxicity against human SW620 cells after 48 hrs by SRB assay; format: functional; settings: SW-620, 48 h; for CC50: read-out: LC50 (the source's name); outline: as §2
SF-268 = experiment: Cytotoxicity against human SF268 cells after 48 hrs by SRB assay; format: functional; settings: SF-268, 48 h; for CC50: read-out: LC50 (the source's name); outline: as §1
SF-539 = experiment: Cytotoxicity against human SF539 cells after 48 hrs by SRB assay; format: functional; settings: SF-539, 48 h; for CC50: read-out: LC50 (the source's name); outline: as §1
SNB-75 = experiment: Cytotoxicity against human SNB75 cells after 48 hrs by SRB assay; format: functional; settings: SNB-75, 48 h; for CC50: read-out: LC50 (the source's name); outline: as §1
U-251 = experiment: Cytotoxicity against human U251 cells after 48 hrs by SRB assay; format: functional; settings: U-251, 48 h; for CC50: read-out: LC50 (the source's name); outline: as §2
LOX IMVI = experiment: Cytotoxicity against human LOXIMVI cells after 48 hrs by SRB assay; format: functional; settings: for CC50: read-out: LC50 (the source's name); outline: as §1
MDA-MB-435 = experiment: Cytotoxicity against human MDA-MB-435 cells after 48 hrs by SRB assay; format: functional; settings: MDA-MB-435, 48 h; for CC50: read-out: LC50 (the source's name); outline: as §1
UACC-62 = experiment: Cytotoxicity against human UACC62 cells after 48 hrs by SRB assay; format: functional; settings: UACC-62, 48 h; for CC50: read-out: LC50 (the source's name); outline: as §2
OVCAR-3 = experiment: Cytotoxicity against human OVCAR3 cells after 48 hrs by SRB assay; format: functional; settings: OVCAR-3, 48 h; for CC50: read-out: LC50 (the source's name); outline: as §1
A498 = experiment: Cytotoxicity against human A498 cells after 48 hrs by SRB assay; format: functional; settings: A498, 48 h; for CC50: read-out: LC50 (the source's name); outline: as §1
CAKI-1 = experiment: Cytotoxicity against human Caki1 cells after 48 hrs by SRB assay; format: functional; settings: CAKI-1, 48 h; for CC50: read-out: LC50 (the source's name); outline: as §1
SN12C = experiment: Cytotoxicity against human SN12C cells after 48 hrs by SRB assay; format: functional; settings: for CC50: read-out: LC50 (the source's name); outline: as §1
UO-31 = experiment: Cytotoxicity against human UO31 cells after 48 hrs by SRB assay; format: functional; settings: UO-31, 48 h; for CC50: read-out: LC50 (the source's name); outline: as §2
DU-145 = experiment: Cytotoxicity against human DU145 cells after 48 hrs by SRB assay; format: functional; settings: DU-145, 48 h; outline: as §1
MDA-MB-231 = experiment: Cytotoxicity against human MDA-MB-231 cells after 48 hrs by SRB assay; format: functional; settings: MDA-MB-231, 48 h; outline: as §1
[1] = Cytotoxicity against human Hs 578T cells after 48 hrs by SRB assay; format: functional; settings: for CC50: read-out: LC50 (the source's name); outline: as §1
BT-549 = experiment: Cytotoxicity against human BT549 cells after 48 hrs by SRB assay; format: functional; settings: BT-549, 48 h; outline: as §1
T47D = experiment: Cytotoxicity against human T47D cells after 48 hrs by SRB assay; format: functional; settings: for CC50: read-out: LC50 (the source's name); outline: as §2
[2] = Antileukemic activity against human AML01 cells after 24 hrs by annexin V/7-AAD staining-based flow cytometric analysis; format: functional, cell-based
Outline: (§3)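 Primary AML specimens from consenting donors, isolated by Ficoll-Paque gradient and sometimes cryopreserved. Cells were held 1 h in serum-free IMDM with 20% BIT 9500, LDL and β-mercaptoethanol before drug (DMSO stock diluted in PBS, ≤0.5% DMSO final). Exposure was 24 h over 0.5-10 μM. Annexin V/7-AAD double-negative cells, normalized to vehicle, gave the EC50. Run in triplicate.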

[3] = Antileukemic activity against human AML02 cells after 24 hrs by annexin V/7-AAD staining-based flow cytometric analysis; format: functional, cell-based; outline: as §3
[4] = Antileukemic activity against human AML04 cells after 24 hrs by annexin V/7-AAD staining-based flow cytometric analysis; format: functional, cell-based; outline: as §3
[5] = Cytotoxicity against human EKVX cells after 48 hrs by SRB assay; format: functional; outline: as §1
HOP-62 = experiment: Cytotoxicity against human HOP62 cells after 48 hrs by SRB assay; format: functional; settings: HOP-62, 48 h; outline: as §1
[6] = read-out: LC50 (the source's name)

## C=C1C(=O)O[C@H]2[C@H]1CC/C(COC(=O)NCCCCCNC(=O)OC/C1=C/CC[C@@]3(C)O[C@H]3[C@H]3OC(=O)C(=C)[C@@H]3CC1)=C\CC[C@@]1(C)O[C@@H]21
CCRF-CEM
  GI50: 280 nM
  CC50: > 100000 nM
HL-60(TB)
  GI50: 310 nM
  CC50: > 100000 nM
MOLT-4
  GI50: 1480 nM
  CC50: > 100000 nM
SR
  GI50: 380 nM
  CC50: > 100000 nM
HOP-92
  GI50: 1300 nM
  CC50: 8610 nM
NCI-H226
  GI50: 2560 nM
  CC50: 30900 nM
NCI-H522
  GI50: 220 nM
  CC50: 880 nM
COLO 205
  GI50: 520 nM
  CC50: 7970 nM
HCC 2998
  GI50: 6710 nM
  CC50: 53900 nM
HCT-15
  GI50: 6180 nM
  CC50: 49800 nM
HT-29
  GI50: 510 nM
  CC50: 4850 nM
KM12
  GI50: 6530 nM
  CC50: 54200 nM
SW-620
  GI50: 430 nM
  CC50: 5140 nM
SF-268
  GI50: 3080 nM
  CC50: 42300 nM
SF-539
  GI50: 1920 nM
  CC50: 12700 nM
SNB-75
  GI50: 2200 nM
  CC50: 33800 nM
U-251
  GI50: 3510 nM
  CC50: 51500 nM
LOX IMVI
  GI50: 460 nM
  CC50: 5820 nM
MDA-MB-435
  GI50: 1510 nM
  CC50: 7300 nM
UACC-62
  GI50: 1410 nM
  CC50: 7040 nM
OVCAR-3
  GI50: 760 nM
  CC50: 5070 nM
A498
  GI50: 6240 nM
  CC50: 47500 nM
CAKI-1
  GI50: 16100 nM
  CC50: 68100 nM
SN12C
  GI50: 2490 nM
  CC50: 45500 nM
UO-31
  GI50: 8900 nM
  CC50: 52300 nM
DU-145
  GI50: 3060 nM
  LC50 (concentration killing half the cells): 32600 nM
MDA-MB-231
  GI50: 1470 nM
  LC50: 6400 nM
[1]
  GI50: 2910 nM
  CC50: > 100000 nM
BT-549
  GI50: 1000 nM
  LC50: 4960 nM
T47D
  GI50: 1600 nM
  CC50: > 100000 nM
[2]
  EC50: 1600 nM
[3]
  EC50: 900 nM
[4]
  EC50: 3500 nM

## C=C1C(=O)O[C@H]2[C@H]1CC/C(COC(=O)NCCCCCCCCNC(=O)OC/C1=C/CC[C@@]3(C)O[C@H]3[C@H]3OC(=O)C(=C)[C@@H]3CC1)=C\CC[C@@]1(C)O[C@@H]21
CCRF-CEM
  GI50: 250 nM
  CC50: > 100000 nM
HL-60(TB)
  GI50: 260 nM
  CC50: > 100000 nM
MOLT-4
  GI50: 330 nM
  CC50: > 100000 nM
SR
  GI50: 310 nM
  CC50: > 100000 nM
[5]
  GI50: 1190 nM
[5]; [6]
  CC50: 4990 nM
HOP-62
  GI50: 1530 nM
HOP-62; [6]
  CC50: 7950 nM
HOP-92
  GI50: 170 nM
  CC50: 2290 nM
NCI-H226
  GI50: 1810 nM
  CC50: 21100 nM
NCI-H522
  GI50: 180 nM
  CC50: 890 nM
COLO 205
  GI50: 300 nM
  CC50: 3990 nM
HCC 2998
  GI50: 1200 nM
  CC50: 5280 nM
HCT-15
  GI50: 340 nM
  CC50: 4180 nM
HT-29
  GI50: 220 nM
  CC50: 2270 nM
KM12
  GI50: 1290 nM
  CC50: 7490 nM
SW-620
  GI50: 230 nM
  CC50: 3370 nM
SF-268
  GI50: 990 nM
  CC50: 7240 nM
SF-539
  GI50: 230 nM
  CC50: 2260 nM
SNB-75
  GI50: 1250 nM
  CC50: 9840 nM
U-251
  GI50: 570 nM
  CC50: 5130 nM
LOX IMVI
  GI50: 170 nM
  CC50: 760 nM
MDA-MB-435
  GI50: 240 nM
  CC50: 3740 nM
UACC-62
  GI50: 190 nM
  CC50: 1720 nM
OVCAR-3
  GI50: 330 nM
  CC50: 3320 nM
A498
  GI50: 1690 nM
  CC50: 5830 nM
CAKI-1
  GI50: 650 nM
  CC50: 4790 nM
SN12C
  GI50: 260 nM
  CC50: 5490 nM
UO-31
  GI50: 880 nM
  CC50: 4900 nM
DU-145
  GI50: 1100 nM
  LC50 (concentration killing half the cells): 4810 nM
MDA-MB-231
  GI50: 200 nM
  LC50: 1240 nM
[1]
  GI50: 1170 nM
  CC50: > 100000 nM
BT-549
  GI50: 250 nM
  LC50: 3570 nM
T47D
  GI50: 320 nM
  CC50: > 100000 nM
[2]
  EC50: 2600 nM
[3]
  EC50: 1200 nM
[4]
  EC50: 3700 nM
